Screening results from PubChem.
p47phox inh – p47phox/p22phox peptide binding inhibitors, primary screen, biochemical, uHTS, NADPH oxidase regulatory subunit; AID 1274, 2008; Neutrophil cytosol factor 1 (Homo sapiens), P14598; fluorescence polarization, 2 h; inhibition, % at 24.7 µM; 220,000 tested, 0.53% active;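 active = inhibition above about 30%, limit read from the data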;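 note: 0% = p47phox with labelled peptide and 100% = labelled peptide alone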
Target sequence (P14598 whole entry, looked up): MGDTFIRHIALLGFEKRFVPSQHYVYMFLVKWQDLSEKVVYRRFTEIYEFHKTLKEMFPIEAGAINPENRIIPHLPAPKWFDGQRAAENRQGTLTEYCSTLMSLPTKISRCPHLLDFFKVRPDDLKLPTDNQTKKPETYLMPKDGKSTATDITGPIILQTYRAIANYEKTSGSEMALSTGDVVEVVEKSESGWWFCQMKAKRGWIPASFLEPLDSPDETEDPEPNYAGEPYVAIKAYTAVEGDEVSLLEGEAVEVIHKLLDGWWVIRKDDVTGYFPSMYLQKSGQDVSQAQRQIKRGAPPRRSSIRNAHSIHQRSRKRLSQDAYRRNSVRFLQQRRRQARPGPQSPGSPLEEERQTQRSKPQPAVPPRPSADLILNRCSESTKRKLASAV
DTT redox prof – compounds producing H2O2 with reducing agent – biochemical, NIH compound library profiling, artefact control for MLSCN library redox annotation, primary screen. DTT-dependent redox cycling H2O2, phenol red/HRP absorbance; 100% = 100 µM peroxide control, 0% = buffer. 200,000 tested, 0.03% active. activation, % at 10 µM. AID 878, 2007;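 active = activation of at least 50% relative to the plate's high and low controls in the primary single-dose screen; inactive = activation below 50%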;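 note: compound incubated with DTT at 0.8 mM final as the reducing agent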
Efa HMGR inh – inhibitors of E. faecalis class II HMGR, primary screen, biochemical, Enterococcus faecalis; 190,000 tested, 0.41% active; HMG-CoA reductase (Enterococcus faecalis, mvaE); purified E. faecalis HMGR, NADPH absorbance 340 nm kinetic; AID 1066, 2008; inhibition, % at 10 µM;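 active = inhibition above a set limit, the median over all tested compounds plus 3 SD, cut at about 9.5% in these data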;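 note: enzyme runs in reverse so mevalonate oxidation gives rising NADPH absorbance; 0% = complete reaction with DMSO and 100% = background rate lacking mevalonate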
Diaphorase act – compounds boosting diaphorase resazurin reduction – biochemical, uHTS, resorufin fluorescence, counter-screen for diaphorase-coupled primary assays, primary screen; Diaphorase/resazurin coupled assay, 16 min; hits give high values; 1 = vehicle wells, 0 = NADH-free wells; activation factor at 20 µM; 190,000 tested, 0.005% active;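 active = diaphorase activity raised at least twofold by the compound at 20 µM; inactive = activation factor below 2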
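Test system: Clostridium kluyveri diaphorase, purified enzyme; input: enzyme 0.07 U/mL final; buffer or medium: 50 mM HEPES pH 7.4 with 4.542 mM MgCl2, 0.005% Tween 20; also added: 0.114 mM NADH and 0.1 mM resazurin, final amounts; schedule: 16 min enzyme reaction, ambient temperature; technique: fluorescence of resorufin, 544 nm excitation, 590 nm emission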
PMI act hi M6P – human PMI activators, high substrate, primary screen, biochemical, fluorescence intensity, near-saturating mannose 6-phosphate; Mannose-6-phosphate isomerase (Homo sapiens), P34949; coupled PMI enzyme assay, resazurin fluorescence, 20 min; hits give high values; 1 = untreated enzyme, 0 = substrate-free blank; activation factor at 20 µM; 190,000 tested, 0.34% active; AID 1216, 2008;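 active = activation factor of 2 or more at 20 µM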
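Material: human phosphomannose isomerase with PGI, G6PDH, diaphorase coupling enzymes / Reagent: Man-6-P substrate 1.0 mM / Dosing: single compound dose of 20 µM, 1% DMSO final / Incubation: enzyme reaction with compound 20 min at room temperature / Signal: resorufin fluorescence (Ex 544/Em 590 nm) from resazurin via diaphorase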
PMI act – activators of human PMI, primary screen, biochemical, fluorescence intensity, near-Km mannose 6-phosphate. purified human PMI, coupled resazurin fluorescence, 20 min; hits give high values; 1 = vehicle control, 0 substrate-free wells. activation factor at 20 µM. 190,000 tested, 0.005% active. Mannose-6-phosphate isomerase (Homo sapiens), P34949;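 active = activation factor of 2 or more at 20 µM, relative to plate controls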
* = called active by the depositor; . = no result shown. A selection: hits, their analogues and other compounds. The true share with any hit is near 1.2%.

SMILES	p47phox inh	DTT redox prof	Efa HMGR inh	Diaphorase act	PMI act hi M6P	PMI act
Cc1ccc(-c2nnc(-c3ccc4c(c3)OCO4)o2)cc1	130.6*	0.3	-0.4	1	1	1.1
O=C(Nc1nnc(-c2ccc3c(c2)CCCC3)o1)c1c(F)cccc1F	6.5	-0.3	10.5*	0.9	1.2	1.3
Cc1oc(-c2ccc(Cl)cc2)nc1CN1CCC(C(=O)N2CCN(Cc3ccccc3)CC2)CC1	0.9	-0.8	0.8	0.9	0.8	0.9
CCCCCCCC[n+]1cccc(C(=O)N(CC)CC)c1	-0.3	0.1	-8.7	0.8	1	1
CN(CC(=O)NCCc1ccccc1)S(=O)(=O)c1ccccc1	-5.4	0.2	13.7*	1	1.1	1.1
Cc1cc(=O)oc2cc(NC(=O)c3cc4ccccc4o3)ccc12	3.8	-1.1	-5.3	0.9	1.1	1
CCN1C(=O)C2C(c3ccc(O)c(OC)c3)NC(C)(C(=O)OC)C2C1=O (stereo not given)	38.4*	2.0	-3.7	0.9	0.9	1
COc1ccc(-c2cc(-n3c(C(F)(F)F)nc4ccccc43)n(CCC#N)n2)cc1	-16.3	-1.6	12.9*	0.9	1	0.9
CCOC(=O)c1c[nH][nH]c1=O	-17.6	.	.	.	.	.
CC(=O)Nc1ccc(OCC(=O)NCc2ccc3c(c2)OCO3)cc1	0.6	-1.1	4.7	0.8	0.9	1
CC(O)CC(C(=O)NNc1ccccc1)C(=O)NNc1ccccc1 (stereo not given)	-1.4	-0.1	-1.6	0.9	2.5*	1.7
CCCc1c(C)nc2ccccc2c1SCCC#N	-4.8	-0.6	-2.4	1	2.3*	1.6
Cc1ccc2cc3c(N)c4c(C)ccc(C)c4nc3nc2c1	31.0*	-2.3	-10.1	1.2	1.2	1.2
Cc1cc(C(C)(C)C)cc(C)c1C(=O)O	1.6	.	.	.	.	.
Cc1ccc2c(N)c(C)ccc2c1	-15.7	1.3	0.2	0.8	0.7	0.8
CCN(CC)S(=O)(=O)c1cccc(C(=O)Nc2ccc3c(c2)OCO3)c1	2.6	-0.2	-2.0	0.8	0.8	0.8
C/C(=N\Nc1ccc(F)cc1F)c1ccc(N2CCOCC2)cc1	-0.6	0.1	-3.8	0.8	2.4*	1.6
CCOC(=O)c1c(C)[nH]c(C)c1C(=O)CSc1nncs1	-9.4	0.2	10.4*	0.9	1.1	1.1
O=C(CS(=O)(=O)Cc1ccccc1)NCc1ccco1	-5.8	-0.3	9.8*	1	1	1
CCOc1ccccc1OCCC(=O)OCC(=O)c1ccc[nH]1	-7.1	0.7	4.5	0.9	1	1.1
COc1cc([N+](=O)[O-])c(OC)cc1SCc1n[nH]c(=S)n1-c1ccc(F)cc1	4.5	.	.	.	.	.
Cc1ccsc1C1Nc2ccccc2C(=O)N1O (stereo not given)	-5.7	0.2	-2.5	1.1	1.9	1.8
CC1CC(C)CN(CC(=O)Nc2ccc3c(c2)OCCO3)C1 (stereo not given)	31.8*	-0.7	-4.8	0.9	1	0.9
Cc1cccc(NC(=O)c2ccc(-c3ccccc3[N+](=O)[O-])o2)c1	-17.2	-0.2	10.2*	0.7	0.9	1
Cc1ccc(OCC(=O)NNc2c3ccccc3nc3ccccc23)cc1	30.4*	-0.3	-0.8	0.9	1	0.9
SMILES	p47phox inh	DTT redox prof	Efa HMGR inh	Diaphorase act	PMI act hi M6P	PMI act
C=CCN1C2CCCC1CC(NC(=O)Nc1cc(C)cc(C)c1)C2 (stereo not given)	.	0.1	0.8	0.9	1	0.9
COc1ccc(O)c(N)c1	42.9*	-0.2	-1.3	0.4	1	0.8
Cc1cc(Br)ccc1OCCCCN1CCCCC1	48.3*	0.1	-0.8	0.9	0.9	0.9
O=C(NCc1ccco1)C(=O)NCC1OCCN1C(=O)c1ccc(Cl)cc1 (stereo not given)	-1.3	.	.	.	.	.
CCN(CC)C(=O)c1cnn(-c2ccccc2)c1NC(=O)c1cccs1	8.7	0.6	9.6*	1	1.1	1.1
Cc1cccc2cc3c(N)c(C(=O)N4CCOCC4)sc3nc12	-14.6	2.2	-6.2	0.9	2.1*	1.3
O=C(Cn1nnc(-c2ccc(CN3CCOCC3)cc2)n1)N(c1ccccc1)c1ccccc1	12.7	-0.4	3.7	0.8	0.9	0.9
COc1ccc(OCC(=O)N/N=C/c2ccsc2)cc1	73.8*	0.3	1.8	0.8	0.8	0.9
CC(C)CCN1CCN(C2CCN(c3ccccc3)CC2)CC1CCO (stereo not given)	-7.9	-1.1	-6.0	1	0.9	0.9
COc1cccc(C2C3=C(N=c4s/c(=C\c5ccccc5O)c(=O)n42)c2ccccc2CC3)c1OC (stereo not given)	-0.7	-1.0	2.8	0.8	1.1	1
COc1cc(/C=N/NC(=O)COc2c(C)cc([N+](=O)[O-])cc2C)ccc1OC(=O)c1ccccc1	-47.2	0.3	11.2*	0.8	0.9	1
Cn1c(=O)c2c(nc(N3CCOCC3)n2CC(=O)c2ccccc2)n(C)c1=O	.	.	.	1.1	1.2	1
O=C1c2ccccc2-c2nnc(-c3ccc(F)cc3)cc21	45.8*	-0.7	-1.0	0.9	0.9	1.1
NC(=O)c1ccc(-n2nnnc2SCc2ccccc2)cc1	-7.2	-1.7	-5.8	1	1	1
COc1cc(NC(=O)C(C)C)ccc1NC(=O)c1ccco1	124.7*	1.7	-4.7	0.8	0.9	0.9
O=c1/c(=C/c2ccccn2)sc2nc3ccccc3n12	-0.2	0.0	-2.0	0.8	1.1	1.2
CC(C)CNc1cc(N2CCCC2)ccc1[N+](=O)[O-]	59.2*	1.6	-0.8	0.8	0.7	0.7
Cc1nc2ncnn2c(C)c1C/C=C/c1ccccc1	6.0	-1.7	0.4	1	1.1	1.2
CCC(C)(C)NC(=O)C(c1ccc(OC)cc1)N(CCOC)C(=O)CCC(=O)Nc1nccs1 (stereo not given)	-1.5	-0.1	10.3*	1.3	1.1	1.1
O=C(N/N=C/c1ccc[nH]1)c1ccccc1O	-20.4	0.3	10.3*	1	0.7	1.1
Cc1cccc(NCC(=O)NNC(=S)Nc2ccccc2)c1	8.2	-0.4	-4.8	1.2	1	1
COC(=O)c1ccc(NC(=O)CSCc2ccccc2)cc1	-1.3	0.4	5.0	0.9	1	1
Cc1cc(C)nc(/N=C(\N)N(Cc2ccccc2)Cc2ccccc2)n1	-6.6	0.2	0.2	1	1	1
